{
  "source": "ChEMBL document CHEMBL5712911",
  "about": "“A homogeneous bioluminescent immunoassay to probe cellular signaling pathway regulation” (Commun Biol, 2020)",
  "key": {"[1]": {"target": "T1, Retinoblastoma-associated protein (Homo sapiens) (UniProt P06400)", "T1 sequence (whole entry)": "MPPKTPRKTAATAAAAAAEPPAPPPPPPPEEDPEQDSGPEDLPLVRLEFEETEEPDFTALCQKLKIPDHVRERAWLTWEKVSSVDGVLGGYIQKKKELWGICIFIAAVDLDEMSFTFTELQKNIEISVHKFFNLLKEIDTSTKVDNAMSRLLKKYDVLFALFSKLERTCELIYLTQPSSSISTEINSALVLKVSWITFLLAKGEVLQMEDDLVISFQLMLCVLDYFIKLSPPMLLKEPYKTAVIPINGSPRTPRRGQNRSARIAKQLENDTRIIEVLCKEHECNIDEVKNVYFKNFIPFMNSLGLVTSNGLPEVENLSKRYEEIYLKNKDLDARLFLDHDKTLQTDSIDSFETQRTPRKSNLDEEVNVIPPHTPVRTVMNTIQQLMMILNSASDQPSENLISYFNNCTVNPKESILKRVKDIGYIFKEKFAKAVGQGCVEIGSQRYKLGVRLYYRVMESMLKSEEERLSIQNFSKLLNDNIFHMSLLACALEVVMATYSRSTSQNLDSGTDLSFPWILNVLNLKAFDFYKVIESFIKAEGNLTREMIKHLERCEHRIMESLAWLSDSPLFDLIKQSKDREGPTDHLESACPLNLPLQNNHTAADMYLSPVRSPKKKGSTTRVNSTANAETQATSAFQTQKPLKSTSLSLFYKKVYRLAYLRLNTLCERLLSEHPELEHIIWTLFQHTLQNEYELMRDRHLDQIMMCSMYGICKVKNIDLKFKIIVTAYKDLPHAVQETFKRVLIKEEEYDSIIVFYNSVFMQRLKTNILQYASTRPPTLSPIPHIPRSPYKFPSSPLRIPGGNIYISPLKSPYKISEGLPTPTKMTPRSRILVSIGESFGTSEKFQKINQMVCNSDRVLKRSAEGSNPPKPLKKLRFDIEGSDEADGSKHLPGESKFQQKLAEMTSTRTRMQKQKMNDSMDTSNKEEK", "test": "Inhibition of RB protein in human MCF7 cells assessed as reduction in EGF-induced Rb phosphorylation at Ser807/811 residue by NanoBiT cell-based immunoassay"}, "[2]": {"target": "T1, Retinoblastoma-associated protein (Homo sapiens)", "test": "Inhibition of RB protein in human MCF7 cells assessed as reduction in EGF-induced Rb phosphorylation at Ser780 residue by NanoBiT cell-based immunoassay"}, "[3]": {"target": "T1, Retinoblastoma-associated protein (Homo sapiens)", "test": "Inhibition of RB protein in human MCF7 cells assessed as reduction in 17beta-estradiol-induced Rb phosphorylation at Ser807/811 residue by NanoBiT cell-based immunoassay"}, "[4]": {"target": "T1, Retinoblastoma-associated protein (Homo sapiens)", "test": "Inhibition of RB protein in human MCF7 cells assessed as reduction in 17beta-estradiol-induced Rb phosphorylation at Ser780 residue by NanoBiT cell-based immunoassay"}, "[5]": {"test": "Effect on total STAT3 expression in human A-431 cells at 1 uM measured after 1 hr by NanoBiT cell-based immunoassay", "type": "toxicity", "conditions": "a-431, 1 h", "method_in_brief": "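A431 cells, 50,000/well, were kept overnight in serum-free medium. […] Total STAT3 was measured by NanoBiT immunoassay after 20 min digitonin lysis (antibody mix 90 min, 23 °C; Nano-Glo luminescence). Means ± S.E.M., n = 3 technical replicates.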"}, "[6]": {"target": "T2, Catenin beta-1 (Homo sapiens) (UniProt P35222)", "T2 sequence (whole entry)": "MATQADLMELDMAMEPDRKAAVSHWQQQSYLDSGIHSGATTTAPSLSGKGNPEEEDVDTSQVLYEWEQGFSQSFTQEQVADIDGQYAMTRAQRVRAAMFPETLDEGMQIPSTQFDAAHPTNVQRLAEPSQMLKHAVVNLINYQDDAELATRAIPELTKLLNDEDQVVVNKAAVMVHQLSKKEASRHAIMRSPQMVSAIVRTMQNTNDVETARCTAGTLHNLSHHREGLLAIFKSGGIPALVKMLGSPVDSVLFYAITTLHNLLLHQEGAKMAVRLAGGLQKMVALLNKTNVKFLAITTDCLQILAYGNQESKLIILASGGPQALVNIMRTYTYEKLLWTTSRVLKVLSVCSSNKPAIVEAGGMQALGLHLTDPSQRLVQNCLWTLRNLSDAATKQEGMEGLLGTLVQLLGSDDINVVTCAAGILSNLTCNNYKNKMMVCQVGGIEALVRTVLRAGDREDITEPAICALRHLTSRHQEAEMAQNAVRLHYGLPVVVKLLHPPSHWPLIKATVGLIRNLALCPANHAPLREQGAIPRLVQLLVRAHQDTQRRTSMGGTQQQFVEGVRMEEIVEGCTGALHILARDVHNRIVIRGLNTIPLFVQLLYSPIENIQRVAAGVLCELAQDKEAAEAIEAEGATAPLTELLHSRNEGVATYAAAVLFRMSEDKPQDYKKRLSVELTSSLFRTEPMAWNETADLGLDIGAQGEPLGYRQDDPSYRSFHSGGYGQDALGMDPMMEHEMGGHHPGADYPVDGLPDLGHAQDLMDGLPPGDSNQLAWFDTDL", "test": "Induction of beta-catenin degradation in Wnt3a-stimulated HEK293 cells by NanoBiT cell-based immunoassay"}, "[7]": {"test": "Effect on total IkappaBalpha level in human MCF7 cells measured after 4 hrs by NanoBiT cell-based immunoassay", "type": "toxicity", "conditions": "mcf7, 4 h", "method_in_brief": "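MCF-7 cells (50,000/well) held overnight at 37 °C, 5% CO2 without serum, then given a compound titration for 4 h. Lysed 20 min in buffer with 0.1% digitonin and protease/phosphatase inhibitors; mouse and rabbit anti-IκBα primaries plus NanoBiT-labelled anti-mouse/anti-rabbit secondaries added, 90 min at 23 °C; Nano-Glo substrate; luminescence read. Means ± S.E.M., n = 3 technical replicates.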"}},
  "note": "Calls of active or inactive are those of the source. The calls are words filed in the database; no cut-off is given here.",
  "data": [
    {"compound": "CCN(CC)C(=O)c1ccc(Nc2nc(OCC3CCCCC3)c3nc[nH]c3n2)cc1", "values": [
      {"measurement": "inhibition", "setting": "[1]", "value": "Active"},
      {"measurement": "inhibition", "setting": "[2]", "value": "Active"},
      {"measurement": "inhibition", "setting": "[3]", "value": "Active"},
      {"measurement": "inhibition", "setting": "[4]", "value": "Active"}
    ]},
    {"compound": "N#CC[C@H](C1CCCC1)n1cc(-c2ncnc3[nH]ccc23)cn1", "note": "[RUXOLITINIB]", "values": [
      {"measurement": "Activity", "setting": "[5]", "value": "Non-Toxic"}
    ]},
    {"compound": "O=C1Nc2ccccc2C12OCC1(CO2)COC2(OC1)C(=O)Nc1ccccc12", "note": "(configuration not stated)", "values": [
      {"measurement": "Activity", "setting": "[6]", "value": "Active"}
    ]},
    {"compound": "C[C@]12CC[C@@H]3c4ccc(O)cc4C[C@@H](CCCCCCCCC[S+]([O-])CCCC(F)(F)C(F)(F)F)[C@H]3[C@@H]1CC[C@@H]2O", "note": "(some centres not stated) [FULVESTRANT]", "values": [
      {"measurement": "Activity", "setting": "[7]", "value": "Non-Toxic"}
    ]}
  ]
}
